Results published in ChEMBL document CHEMBL3804819, “2-(Quinolin-4-yloxy)acetamides Are Active against Drug-Susceptible and Drug-Resistant Mycobacterium tuberculosis Strains” (ACS Med Chem Lett, 2016).
Values after ≈ are worked out from the molar mass of the structure shown. Active and inactive are the calls of the source. The rule behind the calls is not given here.

Experiments:
[1] = tested on: Mycobacterium tuberculosis; assay: Antibacterial activity against Mycobacterium tuberculosis H37Rv assessed as reduction in bacterial growth after 7 days by resazurin assay; assay type: functional; details: for MIC: 168 h
HaCaT = assay: Cytotoxicity against human HaCaT cells assessed as reduction in cell viability at 20 uM after 72 hrs by MTT assay; assay type: cell-based
Pseudomonas aeruginosa = assay: Antibacterial activity against Pseudomonas aeruginosa ATCC 27853 at 20 uM; assay type: functional, organism-based
Vero = assay: Cytotoxicity against African green monkey Vero cells assessed as reduction in cell viability at 20 uM after 72 hrs by MTT assay; assay type: cell-based; details: chlorocebus sabaeus
[2] = tested on: Mycobacterium tuberculosis; assay: Antibacterial activity against Mycobacterium tuberculosis H37Rv infected in mouse RAW 264.7 cells assessed reduction in bacterial count per well at 5 uM after 3 days (reference value: 2.5 +/- 0.15 log10CFU); assay type: functional
Escherichia coli = assay: Antibacterial activity against Escherichia coli ATCC 25922 at 20 uM; assay type: functional, organism-based
RAW264.7 = assay: Cytotoxicity against mouse RAW264.7 cells assessed as decrease in cell viability at 5 uM after 72 hrs by MTT assay; assay type: cell-based; details: raw264.7, 72 h
Staphylococcus aureus = assay: Antibacterial activity against Staphylococcus aureus ATCC 25923 at 20 uM; assay type: functional, organism-based
Acinetobacter baumannii = assay: Antibacterial activity against Acinetobacter baumannii ATCC BAA 747 at 20 uM; assay type: functional, organism-based
[3] = tested on: Mycobacterium tuberculosis; assay: Potency index, ratio of isoniazid MIC to compound MIC for Mycobacterium tuberculosis H37Rv; assay type: functional
Liver = assay: Metabolic stability in human liver S9 fraction at 2 uM measured up to 30 mins by HPLC/MS/MS analysis; assay type: ADME, subcellular; details: s9, 0.5 h
Danio rerio [4] = species: Danio rerio; assay: Toxicity in zebrafish embryo assessed as reduction in embryo viability at 20 uM measured at 72 hrs post fertilization; assay type: organism-based; details: in vivo
How it was run: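 Zebrafish embryos exposed to 20 μM for 72 h; embryo survival scored.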

[5] = Selectivity index, ratio of cytotoxic activity for African green monkey Vero cells to MIC for Mycobacterium tuberculosis H37Rv; assay type: toxicity, cell-based; details: read-out: Selectivity Index
[6] = Inhibition CYP450 in human liver microsomes by HPLC/MS/MS analysis in presence of NADPH; assay type: ADME
[7] = Selectivity index, ratio of cytotoxic activity for human HaCaT cells to MIC for Mycobacterium tuberculosis H37Rv; assay type: toxicity, cell-based; details: read-out: Selectivity Index
[8] = Thermodynamic solubility of the compound at pH 1.5 after 24 hrs by HPLC analysis; assay type: physicochemical; details: buffer, read-out: Therm_solubility
Danio rerio [9] = species: Danio rerio; assay: Toxicity in zebrafish embryo assessed as reduction in heart rate at 5 uM measured at 72 hrs post fertilization by stereo microscopic analysis; assay type: organism-based; details: in vivo
Danio rerio [10] = species: Danio rerio; assay: Toxicity in zebrafish embryo assessed as reduction in heart rate at 20 uM measured at 72 hrs post fertilization by stereo microscopic analysis; assay type: organism-based; details: in vivo
Danio rerio [11] = species: Danio rerio; assay: Toxicity in zebrafish embryo assessed as reduction in heart rate at 1 uM measured at 72 hrs post fertilization by stereo microscopic analysis; assay type: organism-based; details: in vivo
[12] = Thermodynamic solubility of the compound at pH 7.4 after 24 hrs by HPLC analysis; assay type: physicochemical; details: buffer, read-out: Therm_solubility
[13] = Selectivity index, ratio of cardiac toxicity for zebrafish embryo to MIC for Mycobacterium tuberculosis H37Rv; details: read-out: Selectivity Index
[14] = tested on: Mycobacterium tuberculosis; assay: Antibacterial activity against Mycobacterium tuberculosis H37Rv ATCC 25618 assessed as reduction in bacterial growth after 6 days by resazurin assay; assay type: functional; details: H37Rv ATCC 25618, 144 h

COc1ccccc1NC(=O)COc1cc(C)nc2ccccc12
MIC [1]: > 29 µM

COc1ccc2c(c1)c(=O)ccn2CC(=O)Nc1ccccc1OC
MIC [1]: > 31 µM

CCc1cccc(C)c1NC(=O)COc1cc(C)nc2ccc(OC)cc12
MIC [1]: > 27 µM

COc1ccc2nc(C)cc(O)c2c1
Activity [1]: inactive

COc1ccc2nc(C)cc(OCC(=O)NCc3ccccc3)c2c1
MIC [1]: 1.85 µM (≈ 0.622 µg/mL) | Activity (HaCaT): Non-toxic | Activity (Pseudomonas aeruginosa): inactive | Activity (Vero): Non-toxic | Activity [2]: 1.71 log10CFU | Activity (Escherichia coli): inactive | Activity (RAW264.7): Non-toxic | Activity (Staphylococcus aureus): inactive | Activity (Acinetobacter baumannii): inactive

COc1ccc2nc(C)cc(OCC(=O)Nc3ccc([N+](=O)[O-])cc3)c2c1
MIC [1]: 6.79 µM (≈ 2.49 µg/mL)

COc1cccc(NC(=O)COc2cc(C)nc3ccc(OC)cc23)c1
MIC [1]: 0.88 µM (≈ 0.31 µg/mL) | Activity (HaCaT): Non-toxic | Activity (Pseudomonas aeruginosa): inactive | Activity (Vero): Non-toxic | Activity (Escherichia coli): inactive | Activity (Staphylococcus aureus): inactive | Activity (Acinetobacter baumannii): inactive

COc1ccc2nc(C)cc(OCC(=O)Nc3ccc(C(F)(F)F)cc3)c2c1
MIC [1]: 0.8 µM (≈ 0.312 µg/mL) | Activity (HaCaT): Non-toxic | Activity (Pseudomonas aeruginosa): inactive | Activity (Vero): Non-toxic | Activity [2]: 1.89 log10CFU | Activity (Escherichia coli): inactive | Activity (RAW264.7): Non-toxic | Activity (Staphylococcus aureus): inactive | Activity (Acinetobacter baumannii): inactive

COc1ccc2nc(C)cc(OCC(=O)Nc3cccc(Cl)c3)c2c1
MIC [1]: 0.44 µM (≈ 0.157 µg/mL) | Activity (HaCaT): Non-toxic | Activity (Pseudomonas aeruginosa): inactive | Activity (Vero): Non-toxic | Activity [2]: 2.12 log10CFU | Activity (Escherichia coli): inactive | Activity (RAW264.7): Non-toxic | Activity (Staphylococcus aureus): inactive | Activity (Acinetobacter baumannii): inactive

COc1ccc2nc(C)cc(OCC(=O)Nc3ccc4ccccc4c3)c2c1
Ratio [3]: 30 | Stability (Liver): Unstable | MIC [1]: 0.05 µM (≈ 0.0186 µg/mL) | Activity (Danio rerio [4]): Toxic | Selectivity ratio [5]: > 100 | IC50 [6]: < 10 µM | Selectivity ratio [7]: > 100 | Activity (HaCaT): Toxic | Activity (Pseudomonas aeruginosa): inactive | Activity (Vero): Toxic | solubility thermodynamic at 24 h [8]: 30 µM (≈ 11.2 µg/mL) | Activity [2]: 1.93 log10CFU | Activity (Danio rerio [9]): Non-toxic | Activity (Danio rerio [10]): Toxic | Activity (Escherichia coli): inactive | Activity (RAW264.7): Non-toxic | Activity (Staphylococcus aureus): inactive | Activity (Danio rerio [11]): Non-toxic | solubility thermodynamic at 24 h [12]: < 4.4 µM | Activity (Acinetobacter baumannii): inactive | Selectivity ratio [13]: > 100

COc1ccc2nc(C)cc(OCC(=O)Nc3ccccc3Cl)c2c1
MIC [1]: 0.44 µM (≈ 0.157 µg/mL) | Activity (HaCaT): Non-toxic | Activity (Pseudomonas aeruginosa): inactive | Activity (Vero): Non-toxic | Activity [2]: 1.75 log10CFU | Activity (Escherichia coli): inactive | Activity (RAW264.7): Non-toxic | Activity (Staphylococcus aureus): inactive | Activity (Acinetobacter baumannii): inactive

COc1ccc2nc(C)cc(OCC(=O)Nc3ccc(Cl)cc3)c2c1
MIC [1]: 0.44 µM (≈ 0.157 µg/mL) | Activity (HaCaT): Non-toxic | Activity (Pseudomonas aeruginosa): inactive | Activity (Vero): Non-toxic | Activity [2]: 1.73 log10CFU | Activity (Escherichia coli): inactive | Activity (RAW264.7): Non-toxic | Activity (Staphylococcus aureus): inactive | Activity (Acinetobacter baumannii): inactive

COc1ccc(NC(=O)COc2cc(C)nc3ccc(OC)cc23)cc1
MIC [1]: 0.44 µM (≈ 0.155 µg/mL) | Activity (HaCaT): Non-toxic | Activity (Pseudomonas aeruginosa): inactive | Activity (Vero): Non-toxic | Activity (Escherichia coli): inactive | Activity (Staphylococcus aureus): inactive | Activity (Acinetobacter baumannii): inactive

NNC(=O)c1ccncc1 [ISONIAZID]
MIC [1]: 1.46 µM (≈ 0.2 µg/mL)

COc1ccc2nc(C)cc(OCC(=O)Nc3ccccc3)c2c1
MIC [1]: 0.48 µM (≈ 0.155 µg/mL) | Activity (HaCaT): Non-toxic | Activity (Pseudomonas aeruginosa): inactive | Activity (Vero): Non-toxic | Activity (Escherichia coli): inactive | Activity (Staphylococcus aureus): inactive | Activity (Acinetobacter baumannii): inactive

COc1ccc2nc(C)cc(OCC(=O)Nc3ccc4c(c3)OCO4)c2c1
MIC [1]: 0.42 µM (≈ 0.154 µg/mL) | Activity (HaCaT): Non-toxic | Activity (Pseudomonas aeruginosa): inactive | Activity (Vero): Non-toxic | Activity [2]: 1.77 log10CFU | Activity (Escherichia coli): inactive | Activity (RAW264.7): Non-toxic | Activity (Staphylococcus aureus): inactive | Activity (Acinetobacter baumannii): inactive

COc1ccc2nc(C)cc(OCC(=O)Nc3ccccc3OC)c2c1
MIC [1]: 0.44 µM (≈ 0.155 µg/mL) | Activity (HaCaT): Non-toxic | Activity (Pseudomonas aeruginosa): inactive | Activity (Vero): Non-toxic | MIC [14]: 0.7 µM (≈ 0.247 µg/mL) | Activity [2]: 1.61 log10CFU | Activity (Escherichia coli): inactive | Activity (RAW264.7): Non-toxic | Activity (Staphylococcus aureus): inactive | Activity (Acinetobacter baumannii): inactive

COc1ccc2nc(C)cc(OCC(=O)Nc3cccc4ccccc34)c2c1
MIC [1]: 0.21 µM (≈ 0.0782 µg/mL)

COc1ccc2nc(C)cc(OCC(=O)Nc3ccccc3C)c2c1
MIC [1]: 0.46 µM (≈ 0.155 µg/mL) | Activity (HaCaT): Non-toxic | Activity (Pseudomonas aeruginosa): inactive | Activity (Vero): Non-toxic | Activity [2]: 2.09 log10CFU | Activity (Escherichia coli): inactive | Activity (RAW264.7): Non-toxic | Activity (Staphylococcus aureus): inactive | Activity (Acinetobacter baumannii): inactive

COc1ccc(NC(=O)COc2cc(C)nc3ccc(OC)cc23)c(OC)c1
Stability (Liver): Stable | MIC [1]: 0.15 µM (≈ 0.0574 µg/mL) | IC50 [6]: < 10 µM | Activity (HaCaT): Non-toxic | Activity (Pseudomonas aeruginosa): inactive | Activity (Vero): Non-toxic | solubility thermodynamic at 24 h [8]: 30 µM (≈ 11.5 µg/mL) | Activity [2]: 1.61 log10CFU | Activity (Danio rerio [9]): Non-toxic | Activity (Danio rerio [10]): Toxic | Activity (Escherichia coli): inactive | Activity (RAW264.7): Non-toxic | Activity (Staphylococcus aureus): inactive | Activity (Danio rerio [11]): Non-toxic | solubility thermodynamic at 24 h [12]: < 4.4 µM | Activity (Acinetobacter baumannii): inactive

COc1ccc2nc(C)cc(OCC(=O)Nc3cccc(C(F)(F)F)c3)c2c1
MIC [1]: 6.39 µM (≈ 2.49 µg/mL)

COc1ccc2nc(C)cc(OCC(=O)Nc3ccc(N)cc3)c2c1
MIC [1]: 7.39 µM (≈ 2.49 µg/mL)

COc1ccc2nc(C)cc(OCC(=O)Nc3ccc(Br)cc3)c2c1
Stability (Liver): Stable | MIC [1]: 0.1 µM (≈ 0.0401 µg/mL) | IC50 [6]: < 10 µM | Activity (HaCaT): Non-toxic | Activity (Pseudomonas aeruginosa): inactive | Activity (Vero): Non-toxic | solubility thermodynamic at 24 h [8]: 30 µM (≈ 12 µg/mL) | Activity [2]: 1.87 log10CFU | Activity (Danio rerio [9]): Non-toxic | Activity (Danio rerio [10]): Toxic | Activity (Escherichia coli): inactive | Activity (RAW264.7): Non-toxic | Activity (Staphylococcus aureus): inactive | Activity (Danio rerio [11]): Non-toxic | solubility thermodynamic at 24 h [12]: < 4.4 µM | Activity (Acinetobacter baumannii): inactive

CO[C@H]1/C=C/O[C@@]2(C)Oc3c(C)c(O)c4c(O)c(c(/C=N/N5CCN(C)CC5)c(O)c4c3C2=O)NC(=O)/C(C)=C\C=C\[C@H](C)[C@H](O)[C@@H](C)[C@@H](O)[C@@H](C)[C@H](OC(C)=O)[C@@H]1C [RIFAMPIN]
Activity [2]: 1.58 log10CFU

COc1ccc2nc(C)cc(OCC(=O)Nc3ccccc3[N+](=O)[O-])c2c1
MIC [1]: 6.79 µM (≈ 2.49 µg/mL)
